From ChEMBL document CHEMBL1151834, “Bioactive alkaloids from endophytic Aspergillus fumigatus” (J Nat Prod, 2009) come the findings set out here.

Assay type in all cases: functional, cell-based
The subject of one assay is KB. Nature of the assay: Cytotoxicity against human KB cells after 48 hrs by MTT assay. The gist of the method:
(§1)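 Exponential-phase cells plated, allowed 24 h to establish, then exposed to compound dilutions for 48 h. MTT added (0.1 mg/well) for 4 h, supernatant removed, formazan dissolved in DMSO, absorbance read at 570 nm. IC50 taken as concentration giving 50% growth inhibition; mean ± SD of three experiments run in triplicate.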
A general note: Formazan colour is commonly taken as a measure of viable cells.

For a further assay, the system named is MCF7. Nature of the assay: Cytotoxicity against human MCF7 cells after 48 hrs by MTT assay. The gist of the method:
as §1

The test system of a further assay is PC-12. Nature of the assay: Induction of neurite outgrowth in rat PC12 cells at 10 uM after 2 days by phase-contrast microscope. In outline:
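PC12 cells kept in DMEM with 10% heat-inactivated fetal calf serum, 5% horse serum, penicillin 50 units/mL and streptomycin 50 µg/mL at 37 °C, 5% CO2. Seeded at 1 × 10^4 cells/mL, cultured one day, then medium replaced with fresh medium containing compound. Cultured 2 days; neurite outgrowth observed by phase-contrast microscopy against untreated control.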

A further assay relates to K562. Nature of the assay: Cytotoxicity against human K562 cells after 48 hrs by MTT assay. As to conditions: K562, 48 h. In outline:
as §1

Structures are written as SMILES. Counter-ions that a name gives are not always drawn. Activity calls are given as the source filed them. The rule behind the calls is not given here.

With `CC/C=C\[C@H](O)[C@H](O)C1=C(C)C(=O)[C@]2(O1)C(=O)N[C@@](OC)(C(=O)c1ccccc1)[C@@H]2O`, the outcome in the assay with KB and with MCF7 was inactive. In addition, the outcome in the assay on PC-12 was Active.
Broadly, the IC50 is the concentration at which inhibition is half-maximal. Turning to `CS[C@]1(CO)C(=O)N2[C@H]3C(=CC=CC3O)C[C@@]2(SC)C(=O)N1C` (stereo partly specified) [DIMETHYLGLIOTOXIN], the result in the assay on KB, in the assay with MCF7 and in the assay on PC-12 was inactive. The molecule also registered an IC50 in the assay on K562 of 41 µM.
The molecule `COc1cccc2c1C(=O)c1c(O)c3c(c(O)c1C2=O)C[C@@](O)(C(=O)CO)C[C@@H]3O[C@H]1C[C@H](N)[C@H](O)[C@H](C)O1` [DOXORUBICIN HYDROCHLORIDE] had an IC50 in the assay on K562 of 1.2 µM.
Turning to `COc1ccc2c(c1)NC(=O)[C@@]21C=C2C(=O)N3CCC[C@H]3C(=O)N2[C@H]1C=C(C)C`, the outcome in the assay on KB, in the assay on MCF7 and in the assay on PC-12 was inactive.
Take `COc1ccc2c3c4n(c2c1)[C@H](C=C(C)C)OOC(C)(C)C[C@@H]4N1C(=O)[C@@H]2CCCN2C(=O)[C@]1(O)[C@H]3O` [VERRUCULOGEN]: the outcome in the assay with KB, with MCF7 and in the assay on PC-12 was inactive. In the assay on K562, this molecule registered an IC50 of 41 µM.
For `COc1ccc2c(c1)NC(=O)[C@@]21C[C@H]2C(=O)N3CCC[C@H]3C(=O)N2[C@H]1C=C(C)C`, the outcome in the assay on KB, with MCF7 and in the assay with PC-12 was inactive.
As to `C[C@@H]1N[C@@H]2N(C1=O)c1ccccc1[C@@]21C[C@@H](n2cnc3ccccc3c2=O)C(=O)O1`, the outcome in the assay on KB, with MCF7 and in the assay on PC-12 was inactive.
With `COc1ccc2c(C[C@@H]3NC(=O)[C@@H]4CCCN4C3=O)c(CC=C(C)C)[nH]c2c1` [TRYPROSTATIN A], the outcome in the assay with KB, in the assay with MCF7 and with PC-12 was inactive. This molecule also registered an IC50 in the assay on K562 of 41 µM.
Regarding `COc1ccc2c3c([nH]c2c1)[C@H](C=C(C)C)N1C(=O)[C@@H]2CCCN2C(=O)[C@@H]1C3` [FUMITREMORGIN], the result with KB, in the assay on MCF7 and in the assay on PC-12 was inactive. Moreover, the IC50 in the assay on K562 stood at 41 µM.
Turning to `CC(C)=CCc1[nH]c2ccccc2c1C[C@@H]1NC(=O)[C@@H]2CCCN2C1=O` [TRYPROSTATIN B], the result with KB, with MCF7 and in the assay with PC-12 was inactive. This molecule returned an IC50 in the assay on K562 of 41 µM.
Regarding `C=CC(C)(C)c1[nH]c2cccc3c2c1C[C@@H]1[C@@H]3C[C@@H](C)CN1C`, the outcome with KB, with MCF7 and with PC-12 was inactive. For the same molecule, the midpoint of inhibition in the assay with K562, the IC50, lay at 3.1 µM.
`C=CC(C)(C)c1[nH]c2cccc3c2c1C[C@@H]1[C@@H]3[C@@H](O)[C@@H](C)CN1C`: the result in the assay with KB, in the assay with MCF7 and in the assay with PC-12 was inactive. This molecule also gave an IC50 in the assay on K562 of 41 µM.
Regarding `CC(C)=C[C@H]1c2[nH]c3ccccc3c2C[C@H]2C(=O)N3CCC[C@H]3C(=O)N21`, the result in the assay on KB, with MCF7 and in the assay on PC-12 was inactive.
Consider `C/C=C\[C@H](O)[C@H](O)C1=C(C)C(=O)[C@]2(O1)C(=O)N[C@@](OC)(C(=O)c1ccccc1)[C@@H]2O`, for which the result in the assay with KB and with MCF7 was inactive.
